Laboratory results as given in ChEMBL document CHEMBL4715736, “Identification of anticancer agents based on the thieno[2,3-b]pyridine and 1H-pyrazole molecular scaffolds” (2016).

Test system: CCRF-CEM
Assay: Growth inhibition of human CCRF-CEM cells assessed as cell growth at 10 uM incubated for 48 hrs by sulforhodamine B assay relative to control
Type: functional
Settings: read-out: Activity
In short: (§1)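 NCI Developmental Therapeutics Program NCI60 panel. Compounds that were active in the 10 µM one-dose screen went on to dose–response testing. Growth at each concentration is expressed relative to untreated control (100%). GI50 (concentration giving 50% of maximal inhibition of proliferation) and TGI (concentration giving total growth inhibition) were derived from the curves.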

Q: With CC1(C)CCc2cc(-c3ccn(S(=O)(=O)c4ccc(C(F)(F)F)cc4)n3)ccc2O1 as the molecule, how does the growth at 10 µM read?
A: 82.8%

Test system: HL-60(TB)
Assay: Growth inhibition of human HL-60(TB) cells assessed as cell growth at 10 uM incubated for 48 hrs by sulforhodamine B assay relative to control
Type: functional
Settings: read-out: Activity
In short: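 Screened by the NCI Developmental Therapeutics Program on its panel of 60 human tumour cell lines. Compounds were first tested at a single 10 µM dose, and compounds active there went to dose-response curves. Growth is expressed relative to untreated control (100%). GI50 (50% of maximal proliferation inhibition) and TGI (total growth inhibition) were derived from the dose-response data.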

Q: With CC1(C)CCc2cc(-c3ccn(S(=O)(=O)c4ccc(C(F)(F)F)cc4)n3)ccc2O1 as the molecule, how does the growth at 10 µM read?
A: 117%

Test system: MOLT-4
Assay: Growth inhibition of human MOLT-4 cells assessed as cell growth at 10 uM incubated for 48 hrs by sulforhodamine B assay relative to control
Type: functional
Settings: read-out: Activity
In short: (§2)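 Submitted to the NCI Developmental Therapeutics Program for the NCI60 human tumour cell line panel. First screen at a single 10 µM concentration. Read-out is growth relative to untreated control cells set at 100%.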

Q: Which growth at 10 µM does the source give for CC1(C)CCc2cc(-c3ccn(S(=O)(=O)c4ccc(C(F)(F)F)cc4)n3)ccc2O1 here?
A: 78.7%

Test system: A549
Assay: Growth inhibition of human A549/ATCC cells assessed as cell growth at 10 uM incubated for 48 hrs by sulforhodamine B assay relative to control
Type: functional
Settings: read-out: Activity
In short: as §1

Q: How did the growth at 10 µM turn out when CC1(C)CCc2cc(-c3ccn(S(=O)(=O)c4ccc(C(F)(F)F)cc4)n3)ccc2O1 was run?
A: 79.8%

Test system: HOP-62
Assay: Growth inhibition of human HOP-62 cells assessed as cell growth at 10 uM incubated for 48 hrs by sulforhodamine B assay relative to control
Type: functional
Settings: read-out: Activity
In short: as §2

Q: CC1(C)CCc2cc(-c3ccn(S(=O)(=O)c4ccc(C(F)(F)F)cc4)n3)ccc2O1 was tested. Which growth at 10 µM did it give?
A: 119%

Test system: HOP-92
Assay: Growth inhibition of human HOP-92 cells assessed as cell growth at 10 uM incubated for 48 hrs by sulforhodamine B assay relative to control
Type: functional
Settings: read-out: Activity
In short: as §2

Q: How did the growth at 10 µM turn out when CC1(C)CCc2cc(-c3ccn(S(=O)(=O)c4ccc(C(F)(F)F)cc4)n3)ccc2O1 was run?
A: 71.8%

Test system: NCI-H226
Assay: Growth inhibition of human NCI-H226 cells assessed as cell growth at 10 uM incubated for 48 hrs by sulforhodamine B assay relative to control
Type: functional
Settings: read-out: Activity
In short: as §2

Q: CC1(C)CCc2cc(-c3ccn(S(=O)(=O)c4ccc(C(F)(F)F)cc4)n3)ccc2O1 was tested. Which growth at 10 µM did it give?
A: 75.6%

Test system: NCI-H322M
Assay: Growth inhibition of human NCI-H322M cells assessed as cell growth at 10 uM incubated for 48 hrs by sulforhodamine B assay relative to control
Type: functional
Settings: read-out: Activity
In short: as §2

Q: For CC1(C)CCc2cc(-c3ccn(S(=O)(=O)c4ccc(C(F)(F)F)cc4)n3)ccc2O1, which growth at 10 µM is on record?
A: 105%

Test system: NCI-H460
Assay: Growth inhibition of human NCI-H460 cells assessed as cell growth at 10 uM incubated for 48 hrs by sulforhodamine B assay relative to control
Type: functional
Settings: read-out: Activity
In short: as §2

Q: How did the growth at 10 µM turn out when CC1(C)CCc2cc(-c3ccn(S(=O)(=O)c4ccc(C(F)(F)F)cc4)n3)ccc2O1 was run?
A: 92%

Test system: HCT-116
Assay: Growth inhibition of human HCT-116 cells assessed as cell growth at 10 uM incubated for 48 hrs by sulforhodamine B assay relative to control
Type: functional
Settings: read-out: Activity
In short: as §2

Q: CC1(C)CCc2cc(-c3ccn(S(=O)(=O)c4ccc(C(F)(F)F)cc4)n3)ccc2O1 was tested. Which growth at 10 µM did it give?
A: 80.6%

Test system: HCT-15
Assay: Growth inhibition of human HCT-15 cells assessed as cell growth at 10 uM incubated for 48 hrs by sulforhodamine B assay relative to control
Type: functional
Settings: read-out: Activity
In short: as §2

Q: With CC1(C)CCc2cc(-c3ccn(S(=O)(=O)c4ccc(C(F)(F)F)cc4)n3)ccc2O1 as the molecule, how does the growth at 10 µM read?
A: 87.4%

Test system: KM12
Assay: Growth inhibition of human KM12 cells assessed as cell growth at 10 uM incubated for 48 hrs by sulforhodamine B assay relative to control
Type: functional
Settings: read-out: Activity
In short: as §2

Q: How did the growth at 10 µM turn out when CC1(C)CCc2cc(-c3ccn(S(=O)(=O)c4ccc(C(F)(F)F)cc4)n3)ccc2O1 was run?
A: 98%

Test system: SF-295
Assay: Growth inhibition of human SF-295 cells assessed as cell growth at 10 uM incubated for 48 hrs by sulforhodamine B assay relative to control
Type: functional
Settings: read-out: Activity
In short: (§3)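 Run by the NCI Developmental Therapeutics Program as part of its 60-line human tumour panel. Each compound tested at a single 10 µM dose. Growth expressed as % relative to untreated control cells (100%).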

Q: With CC1(C)CCc2cc(-c3ccn(S(=O)(=O)c4ccc(C(F)(F)F)cc4)n3)ccc2O1 as the molecule, how does the growth at 10 µM read?
A: 87.3%

Test system: SF-539
Assay: Growth inhibition of human SF-539 cells assessed as cell growth at 10 uM incubated for 48 hrs by sulforhodamine B assay relative to control
Type: functional
Settings: read-out: Activity
In short: as §3

Q: Which growth at 10 µM does the source give for CC1(C)CCc2cc(-c3ccn(S(=O)(=O)c4ccc(C(F)(F)F)cc4)n3)ccc2O1 here?
A: 94.6%

Test system: SNB-75
Assay: Growth inhibition of human SNB-75 cells assessed as cell growth at 10 uM incubated for 48 hrs by sulforhodamine B assay relative to control
Type: functional
Settings: read-out: Activity
In short: as §3

Q: How did the growth at 10 µM turn out when CC1(C)CCc2cc(-c3ccn(S(=O)(=O)c4ccc(C(F)(F)F)cc4)n3)ccc2O1 was run?
A: 93.5%

Test system: U-251
Assay: Growth inhibition of human U-251 cells assessed as cell growth at 10 uM incubated for 48 hrs by sulforhodamine B assay relative to control
Type: functional
Settings: read-out: Activity
In short: as §3

Q: CC1(C)CCc2cc(-c3ccn(S(=O)(=O)c4ccc(C(F)(F)F)cc4)n3)ccc2O1 was tested. Which growth at 10 µM did it give?
A: 89.1%

Test system: Malme-3M
Assay: Growth inhibition of human Malme-3M cells assessed as cell growth at 10 uM incubated for 48 hrs by sulforhodamine B assay relative to control
Type: functional
Settings: read-out: Activity
In short: as §2

Q: CC1(C)CCc2cc(-c3ccn(S(=O)(=O)c4ccc(C(F)(F)F)cc4)n3)ccc2O1 was tested. Which growth at 10 µM did it give?
A: 97.3%

Test system: M14
Assay: Growth inhibition of human M14 cells assessed as cell growth at 10 uM incubated for 48 hrs by sulforhodamine B assay relative to control
Type: functional
Settings: read-out: Activity
In short: as §2

Q: With CC1(C)CCc2cc(-c3ccn(S(=O)(=O)c4ccc(C(F)(F)F)cc4)n3)ccc2O1 as the molecule, how does the growth at 10 µM read?
A: 92.5%

Test system: MDA-MB-435
Assay: Growth inhibition of human MDA-MB-435 cells assessed as cell growth at 10 uM incubated for 48 hrs by sulforhodamine B assay relative to control
Type: functional
Settings: read-out: Activity
In short: as §2

Q: With CC1(C)CCc2cc(-c3ccn(S(=O)(=O)c4ccc(C(F)(F)F)cc4)n3)ccc2O1 as the molecule, how does the growth at 10 µM read?
A: 96.6%

Test system: SK-MEL-28
Assay: Growth inhibition of human SK-MEL-28 cells assessed as cell growth at 10 uM incubated for 48 hrs by sulforhodamine B assay relative to control
Type: functional
Settings: read-out: Activity
In short: as §3

Q: How did the growth at 10 µM turn out when CC1(C)CCc2cc(-c3ccn(S(=O)(=O)c4ccc(C(F)(F)F)cc4)n3)ccc2O1 was run?
A: 99.6%

Test system: SK-MEL-5
Assay: Growth inhibition of human SK-MEL-5 cells assessed as cell growth at 10 uM incubated for 48 hrs by sulforhodamine B assay relative to control
Type: functional
Settings: read-out: Activity
In short: as §3

Q: For CC1(C)CCc2cc(-c3ccn(S(=O)(=O)c4ccc(C(F)(F)F)cc4)n3)ccc2O1, which growth at 10 µM is on record?
A: 90.7%

Test system: UACC-257
Assay: Growth inhibition of human UACC-257 cells assessed as cell growth at 10 uM incubated for 48 hrs by sulforhodamine B assay relative to control
Type: functional
Settings: read-out: Activity
In short: as §3

Q: Which growth at 10 µM does the source give for CC1(C)CCc2cc(-c3ccn(S(=O)(=O)c4ccc(C(F)(F)F)cc4)n3)ccc2O1 here?
A: 86.8%

Test system: UACC-62
Assay: Growth inhibition of human UACC-62 cells assessed as cell growth at 10 uM incubated for 48 hrs by sulforhodamine B assay relative to control
Type: functional
Settings: read-out: Activity
In short: as §3

Q: Which growth at 10 µM does the source give for CC1(C)CCc2cc(-c3ccn(S(=O)(=O)c4ccc(C(F)(F)F)cc4)n3)ccc2O1 here?
A: 83.5%

Test system: IGROV-1
Assay: Growth inhibition of human IGROV-1 cells assessed as cell growth at 10 uM incubated for 48 hrs by sulforhodamine B assay relative to control
Type: functional
Settings: read-out: Activity
In short: as §2

Q: With CC1(C)CCc2cc(-c3ccn(S(=O)(=O)c4ccc(C(F)(F)F)cc4)n3)ccc2O1 as the molecule, how does the growth at 10 µM read?
A: 89.3%

Test system: OVCAR-3
Assay: Growth inhibition of human OVCAR-3 cells assessed as cell growth at 10 uM incubated for 48 hrs by sulforhodamine B assay relative to control
Type: functional
Settings: read-out: Activity
In short: as §3

Q: For CC1(C)CCc2cc(-c3ccn(S(=O)(=O)c4ccc(C(F)(F)F)cc4)n3)ccc2O1, which growth at 10 µM is on record?
A: 104%

Test system: OVCAR-5
Assay: Growth inhibition of human OVCAR-5 cells assessed as cell growth at 10 uM incubated for 48 hrs by sulforhodamine B assay relative to control
Type: functional
Settings: read-out: Activity
In short: as §3

Q: With CC1(C)CCc2cc(-c3ccn(S(=O)(=O)c4ccc(C(F)(F)F)cc4)n3)ccc2O1 as the molecule, how does the growth at 10 µM read?
A: 95.7%

Test system: NCI/ADR-RES
Assay: Growth inhibition of human NCI/ADR-RES cells assessed as cell growth at 10 uM incubated for 48 hrs by sulforhodamine B assay relative to control
Type: functional
Settings: read-out: Activity
In short: as §2

Q: For CC1(C)CCc2cc(-c3ccn(S(=O)(=O)c4ccc(C(F)(F)F)cc4)n3)ccc2O1, which growth at 10 µM is on record?
A: 92.4%

Test system: A498
Assay: Growth inhibition of human A498 cells assessed as cell growth at 10 uM incubated for 48 hrs by sulforhodamine B assay relative to control
Type: functional
Settings: read-out: Activity
In short: as §1

Q: For CC1(C)CCc2cc(-c3ccn(S(=O)(=O)c4ccc(C(F)(F)F)cc4)n3)ccc2O1, which growth at 10 µM is on record?
A: 74.2%

Test system: RXF 393
Assay: Growth inhibition of human RXF 393 cells assessed as cell growth at 10 uM incubated for 48 hrs by sulforhodamine B assay relative to control
Type: functional
Settings: read-out: Activity
In short: as §3

Q: Which growth at 10 µM does the source give for CC1(C)CCc2cc(-c3ccn(S(=O)(=O)c4ccc(C(F)(F)F)cc4)n3)ccc2O1 here?
A: 84.2%

Test system: SN12C
Assay: Growth inhibition of human SN12C cells assessed as cell growth at 10 uM incubated for 48 hrs by sulforhodamine B assay relative to control
Type: functional
Settings: read-out: Activity
In short: as §3

Q: Which growth at 10 µM does the source give for CC1(C)CCc2cc(-c3ccn(S(=O)(=O)c4ccc(C(F)(F)F)cc4)n3)ccc2O1 here?
A: 97.3%

Test system: UO-31
Assay: Growth inhibition of human UO-31 cells assessed as cell growth at 10 uM incubated for 48 hrs by sulforhodamine B assay relative to control
Type: functional
Settings: read-out: Activity
In short: as §3

Q: For CC1(C)CCc2cc(-c3ccn(S(=O)(=O)c4ccc(C(F)(F)F)cc4)n3)ccc2O1, which growth at 10 µM is on record?
A: 80.2%

Test system: PC-3
Assay: Growth inhibition of human PC-3 cells assessed as cell growth at 10 uM incubated for 48 hrs by sulforhodamine B assay relative to control
Type: functional
Settings: read-out: Activity
In short: as §3

Q: With CC1(C)CCc2cc(-c3ccn(S(=O)(=O)c4ccc(C(F)(F)F)cc4)n3)ccc2O1 as the molecule, how does the growth at 10 µM read?
A: 76.6%

Test system: Hs-578T
Assay: Growth inhibition of human Hs-578T cells assessed as cell growth at 10 uM incubated for 48 hrs by sulforhodamine B assay relative to control
Type: functional
Settings: read-out: Activity
In short: as §2

Q: How did the growth at 10 µM turn out when CC1(C)CCc2cc(-c3ccn(S(=O)(=O)c4ccc(C(F)(F)F)cc4)n3)ccc2O1 was run?
A: 101%

Test system: MDA-MB-468
Assay: Growth inhibition of human MDA-MB-468 cells assessed as cell growth at 10 uM incubated for 48 hrs by sulforhodamine B assay relative to control
Type: functional
Settings: read-out: Activity
In short: as §2

Q: How did the growth at 10 µM turn out when CC1(C)CCc2cc(-c3ccn(S(=O)(=O)c4ccc(C(F)(F)F)cc4)n3)ccc2O1 was run?
A: 64.2%
